HCT116 PTEN-null – suppresses growth of cells with PTEN deletion; actives 1.2% (n = 140,000); viability, % at 10 µM; AID 827; HCT116 PTEN-null viability, CellTiter-Glo, 60 h; stronger effect = lower value;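 active = viability at or below a set limit, 4 SD under the median of all tested compounds, cut at about 3.7% in these data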;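 note: PTEN knockout HCT116 line with beta catenin targeted HCT116 as companion control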
PMI act satM6P – increases human PMI activity with near-saturating mannose 6-phosphate. P34949. coupled PMI enzyme assay, resazurin fluorescence, 20 min; stronger effect = higher value; 1 = untreated enzyme, 0 = substrate-free blank. activation factor at 20 µM. actives 0.34% (n = 190,000). AID 1216;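 active = activation factor of 2 or more at 20 µM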
Target sequence (P34949 whole entry, looked up): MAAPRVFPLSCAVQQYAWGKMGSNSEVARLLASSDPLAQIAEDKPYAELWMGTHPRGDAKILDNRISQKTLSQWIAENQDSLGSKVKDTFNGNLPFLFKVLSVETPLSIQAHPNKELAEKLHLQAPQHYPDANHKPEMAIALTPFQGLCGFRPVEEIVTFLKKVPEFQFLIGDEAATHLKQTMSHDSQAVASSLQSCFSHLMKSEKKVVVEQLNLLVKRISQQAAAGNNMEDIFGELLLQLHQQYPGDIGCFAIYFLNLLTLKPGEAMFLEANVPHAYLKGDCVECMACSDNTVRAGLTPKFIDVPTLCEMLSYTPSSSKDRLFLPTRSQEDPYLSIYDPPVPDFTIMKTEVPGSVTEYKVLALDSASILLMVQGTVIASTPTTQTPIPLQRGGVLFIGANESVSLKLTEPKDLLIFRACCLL
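Material: human phosphomannose isomerase with PGI, G6PDH, diaphorase coupling enzymes; amount: PMI at 15 ng/mL final; also added: Mannose-6-phosphate 1.0 mM (near-saturating) plus 0.22 mM NADP+; incubation: enzyme reaction with compound 20 min at room temperature; signal: resorufin fluorescence (Ex 544/Em 590 nm) from resazurin via diaphorase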
HCT116 bCat-KO – beta-catenin-lacking colon tumor cell growth suppression | viability, % at 10 µM | HCT116 beta-catenin knockout viability, CellTiter-Glo, 60 h; stronger effect = lower value | actives 1.5% (n = 140,000);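 active = viability at or under a set limit, the compound median less 4 SD, cut at about 6% in these data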;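 note: 0% = Hyamine 1622 control at 20 µM and 100% = untreated cell control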
PMI activator – activators of human phosphomannose isomerase. P34949. purified human PMI, coupled resazurin fluorescence, 20 min; stronger effect = higher value; 1 = vehicle control, 0 substrate-free wells. activation factor at 20 µM. actives 0.005% (n = 190,000). AID 1214;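 active = activation factor of 2 or more at 20 µM, relative to plate controls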
L major viab – reduces viability of Leishmania major promastigotes; resazurin fluorescence viability; inhibition, % at 10 µM; actives 9% (n = 200,000); in the data active = inhibition above about 50%;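 note: promastigotes grown with compound for 44 hours at 28 °C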
* = called active by the depositor; x = no result shown. An excerpt weighted towards active compounds, which were near 9.6% of everything screened.

SMILES | HCT116 PTEN-null | PMI act satM6P | HCT116 bCat-KO | PMI activator | L major viab
Nc1nc(-c2cccnc2)nn1C(=O)c1ccc(F)cc1 | x | 1.1 | x | 1 | -4
CC1CCCC(C)N1CC(O)COc1ccc(Cl)cc1 (configuration not stated) | 91 | 0.9 | 93 | 1 | 48
CCn1c2ccccc2c2cc(CN3CCN(S(=O)(=O)CC)CC3)ccc21 | 67 | 0.9 | 72 | 0.9 | 28
Cc1ccc(S(=O)(=O)N2CCOCC2)cc1C(=O)Nc1ccc2c(c1)CCC2 | 84 | 1.1 | 85 | 1.1 | 52*
O=C(COc1ccc([N+](=O)[O-])cc1)Nc1ccc(CN2CCOCC2)cc1 | x | 1.1 | x | 1 | 63*
COc1ccc(CN(C(=O)Cc2cccs2)C(C(=O)NC2CCCC2)c2ccncc2)cc1 (configuration not stated) | 87 | 1 | 90 | 0.9 | 57*
CC(C)CNC(=O)c1cccc(NC(=O)CSc2ccc(Cl)cc2)c1 | 87 | 1.2 | 91 | 1 | 9
CS(=O)(=O)N(CC(=O)Nc1ccc2c(c1)OCCO2)Cc1ccc(Cl)cc1 | 77 | 1 | 76 | 1 | 96*
Cc1cc2c(cc1C)CSC(c1c(O)ccc3ccccc13)SC2 | 6 | 0.8 | 4.6* | 0.8 | 36
COc1ccc(OCCC(=O)NCc2ccccc2)cc1 | 98 | 0.9 | 99 | 0.9 | -4
CCN(CC)S(=O)(=O)c1ccc(N(C)Cc2cccnc2)nc1 | 85 | 0.9 | 82 | 0.9 | -1
C(=N\Nc1ncnc2ccccc12)/c1ccccc1 | x | 1.1 | x | 1.1 | -13
COc1cccc(C(=O)N2CCN(C3CCN(Cc4ccccc4)CC3)CC2)c1 | 106 | 1 | 97 | 1 | 90*
CCOC(=O)c1nc(NCc2ccccc2F)c2ccccc2n1 | x | 1.1 | x | 1.1 | 50
CN(C)CCNC(=O)/C(=C/c1ccc(-c2cccc(Cl)c2)o1)NC(=O)c1ccccc1 | 1.6* | 1.1 | 1.6* | 1.1 | 100*
CCCc1nnc(SCC(=O)N2CCOCC2)n1C | 101 | 0.9 | 97 | 1 | -6
Cc1ccccc1-n1c(=O)cc(NCC2CCCO2)[nH]c1=O (configuration not stated) | 101 | 0.9 | 102 | 0.9 | -9
Cc1ncc([N+](=O)[O-])n1Cc1ccc(F)cc1 | x | 1 | x | 1 | 44
CC(C)(C)c1ccc(NC(=S)NCc2cccs2)cc1 | 87 | 0.9 | 89 | 0.9 | 14
CCOC(=O)CC1=NN(c2ccccc2)C(=O)/C1=C\c1ccc(N(C)C)cc1 | 88 | 0.8 | 85 | 0.8 | 96*
COc1ccc(NC(C)C(=O)Nc2ccc(C(C)(C)C)cc2)cc1Cl (configuration not stated) | 71 | 0.9 | 76 | 0.8 | 50*
O=C(CCN1CCCC1Cc1ccccc1)c1ccc2c(c1)OCCO2 (configuration not stated) | 77 | 0.6 | 74 | 0.5 | 100*
O=c1c2ccccc2nc(SCc2nc(-c3ccccc3)no2)n1-c1ccc(F)cc1 | 66 | 0.8 | 69 | 0.7 | 87*
CSCCC(NS(=O)(=O)c1ccccc1F)C(=O)NC(C)c1ccccc1 (configuration not stated) | x | 1 | x | 1 | 1
N#CCCN(C(=O)COC(=O)c1ccc(CNS(=O)(=O)c2ccc(F)c(Cl)c2)cc1)c1ccc(F)cc1 | 57 | 0.9 | 62 | 0.8 | 97*
SMILES | HCT116 PTEN-null | PMI act satM6P | HCT116 bCat-KO | PMI activator | L major viab
CCOc1ccc(Nc2nc(N)nc(CN3CCN(c4ccccc4F)CC3)n2)cc1 | x | 0.9 | x | 0.9 | 52*
CCOC(=O)c1cnc(-n2nc(C)cc2C)nc1NC | 87 | 0.8 | 79 | 0.8 | 1
CCOc1ccc(-n2c(-c3ccccc3)c[n+]3c2CCCCC3)cc1 | 19 | 1 | 16 | 1 | 100*
Cc1cc(C)c(C)c(OCC(=O)NCc2nc(-c3ccccc3)no2)c1 | 93 | 0.9 | 105 | 0.9 | -7
CCOc1ccc2c(c1)C(N(CCN1CCOCC1)C(=S)Nc1ccccc1OC)CC(C)(C)O2 (configuration not stated) | x | 0.9 | x | 0.9 | 59*
Cn1cc(CN2CCCCC2CO)c(-c2ccc(Oc3ccccc3)cc2)n1 (configuration not stated) | x | 1 | x | 1 | 63*
O=C(NC1(C(=O)NC2CCCC2)CCCCC1)c1ccc2c(c1)OCO2 | 92 | 1 | 94 | 0.9 | 57*
O=[N+]([O-])c1ccc(Nc2nc(N/N=C/c3cccc(F)c3)nc(N3CCCC3)n2)cc1 | 59 | 1.1 | 71 | 1 | 36
NNC(=S)Nc1ccc(Cl)cc1 | x | 1 | x | 0.9 | -6
Cc1cc(CNC(=O)C(C)n2nc(C)c([N+](=O)[O-])c2C)c2ccccc2n1 (configuration not stated) | x | 1 | x | 1 | -2
Cc1nnc2sc(-c3cccc(NC(=O)c4ccc(-c5cccc(Cl)c5)o4)c3)nn12 | x | x | x | x | 98*
O=C(Nc1ccccc1-c1nc2ccccc2s1)C1=COCCO1 | 83 | 0.9 | 82 | 0.8 | 1
Cc1ccc(NC(=O)c2ccccc2OCC(=O)Nc2cccc(Cl)c2C)nc1 | x | 1 | x | 1.1 | 16
CCOC(=O)c1ccc(NC(=S)Nc2cccc(C)n2)cc1 | 54 | 1 | 58 | 0.8 | 57*
CN(C)c1nc(-c2ccccc2)c2cnn(Cc3ccccc3)c2n1 | 56 | 0.9 | 66 | 0.9 | 63*
Cc1ccc2cc(CN(CCN3CCOCC3)Cc3nnnn3Cc3ccco3)c(=O)[nH]c2c1C | 85 | 0.8 | 79 | 1.1 | -3
CC1CCc2c(C(=O)NCCCN3CCOCC3)csc2C1 (configuration not stated) | 108 | 1.2 | 100 | 1.1 | 93*
Cn1c(C(=O)OC(C(=O)NC(C)(C)C)c2cccnc2)cc2sccc21 (configuration not stated) | x | 1.1 | x | 1 | 95*
CC1Cc2ccccc2N1S(=O)(=O)c1cccs1 (configuration not stated) | 22 | 0.9 | 12 | 0.8 | 90*
COc1ccc(NC(=S)/N=C(\N)Nc2nc(C)c3ccc(C)cc3n2)cc1 | x | 1 | x | 1 | 38
CCOC(=O)N1CCC(Nc2cccc(SC)c2)CC1 | 78 | 0.7 | 70 | 0.9 | 96*
